# Data published in ChEMBL document CHEMBL1132279, “Axially chiral 1,7-naphthyridine-6-carboxamide derivatives as orally active tachykinin NK(1) receptor antagonists: synthesis, antagonistic activity, and effects on bladder functions” (J Med Chem, 1999).
# pIC50: −log10 of the molar value. Several values for one entry are separate records, joined by “and”; a condition that tells them apart may be missing. Equal values may be shown once.
# Assays:
# [1] = molecular target: Substance-P receptor (Homo sapiens, UniProt P25103); assay: Tachykinin receptor 1 antagonistic activity as ability to inhibit [125I]BH-SP binding in human IM-9 cells (lymphoblast cells); format: cell-based
# [2] = tested on: Cavia porcellus; assay: Effective dose that increased the bladder volume threshold of urethane anesthetized guinea pigs by 30%; format: functional
# In short: (§1)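 Urethane-anesthetized guinea pigs; bladder volume threshold read before dosing (mean of last two stable trials as control) and again 10 min after iv injection. Compound in 80% DMSO, 0.1 mL/100 g body weight. Effect given as % rise in volume threshold over predrug value; ED30 is the dose raising threshold by 30%, with 6–12 animals per dose and 95% confidence limits.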
# [3] = tested on: Cavia porcellus; assay: Shut down time of distension induced rhythmic bladder contractions in urethane anesthetized guinea pigs after a intravenous dose of 0.3 mg/kg of the compound; format: functional
# In short: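 Urethane-anesthetized guinea pigs; saline (39 °C) infused stepwise (0.2 mL) into the bladder via a dome needle until rhythmic isovolumetric contractions appeared. Compound in DMSO (0.05 mL/100 g) given iv at 0.3 mg/kg. Shutdown time (interval between contractions, 30 min cutoff) reported as mean ± SE, compared with the vehicle group mean by Dunnett's test.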
# [4] = tested on: Cavia porcellus; assay: Inhibition of capsaicin-induced plasma extravasation in guinea pig trachea by peroral administration; format: functional; conditions: po, read-out: ID50 (the source's name)
# In short: (§2)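 Male Hartley guinea pigs (n = 5–8) under pentobarbital 35 mg/kg ip. Compound given iv 5 min, or orally 60 min, before iv capsaicin (150 µg/kg) plus Evans blue (20 mg/kg) in ethanol-saline 3:7. After 10 min, animals were perfused with saline and the trachea weighed.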
# [5] = tested on: Cavia porcellus; assay: In vivo inhibition of capsaicin-induced plasma extravasation in the trachea of guinea pigs after peroral administration; format: functional; conditions: po, read-out: ID50 (the source's name); in short: as §2
# [6] = tested on: Cavia porcellus; assay: In vivo inhibition of capsaicin-induced plasma extravasation in the trachea of guinea pigs after intravenous administration; format: functional; in short: as §2
# [7] = tested on: Cavia porcellus; assay: Increased bladder volume threshold in urethane anesthetized guinea pigs by 30%; format: functional; in short: as §1
# Substance-P receptor, sequence (P25103 whole entry): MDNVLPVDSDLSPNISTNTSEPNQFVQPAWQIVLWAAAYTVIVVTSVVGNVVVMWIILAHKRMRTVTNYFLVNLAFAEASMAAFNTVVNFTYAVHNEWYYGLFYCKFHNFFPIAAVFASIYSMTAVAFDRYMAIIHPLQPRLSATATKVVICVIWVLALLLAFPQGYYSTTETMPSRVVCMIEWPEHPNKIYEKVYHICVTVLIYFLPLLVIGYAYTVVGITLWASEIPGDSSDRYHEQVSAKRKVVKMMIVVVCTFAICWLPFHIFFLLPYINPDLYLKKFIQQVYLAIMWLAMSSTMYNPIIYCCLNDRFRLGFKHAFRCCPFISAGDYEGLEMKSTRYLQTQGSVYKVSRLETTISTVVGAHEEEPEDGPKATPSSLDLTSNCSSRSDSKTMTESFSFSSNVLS
Compound,pIC50 [1],ED30 [2] [mg/kg],Shutdown time [3] [min],ED50 [5] [mg/kg],further results
Cc1ccc(-c2c3n(c(=O)c4ncccc24)CCCN(Cc2cc(C(F)(F)F)cc(C(F)(F)F)c2)C3=O)cc1,9.07,0.37,10.1,–,ED50 [4]: 0.073 mg/kg
Cc1ccc(-c2c3n(c(=O)c4ncccc24)CCCCCN(Cc2cc(C(F)(F)F)cc(C(F)(F)F)c2)C3=O)cc1,8.74,0.086,17.1,0.04,–
"Cc1ccc(-c2c3n(c(=O)c4ncccc24)CC[C@@H](C)CN(Cc2cc(C(F)(F)F)cc(C(F)(F)F)c2)C3=O)cc1 (stereo in doubt; (aS,9R)-8b)",–,–,–,–,ID50 [6]: 0.026 mg/kg
Cc1ccc(-c2c3n(c(=O)c4ncccc24)CCN(Cc2cc(C(F)(F)F)cc(C(F)(F)F)c2)C3=O)cc1,8.64,–,–,–,–
"Cc1ccc(-c2c3n(c(=O)c4ncccc24)CC[C@@H](C)CN(Cc2cc(C(F)(F)F)cc(C(F)(F)F)c2)C3=O)cc1 (stereo in doubt; (aR,9R)-8b)",–,0.051,21.8,0.033,ID50 [6]: 0.0043 mg/kg
"Cc1ccc(-c2c(C(=O)N(C)Cc3cc(C(F)(F)F)cc(C(F)(F)F)c3)n(C)c(=O)c3ncccc23)cc1 [7-METHYL-8-OXO-5-P-TOLYL-7,8-DIHYDRO-[1,7]NAPHTHYRIDINE-6-CARBOXYLIC ACID (3,5-BIS-TRIFLUOROMETHYL-BENZYL)-METHYL-AMIDE (STRUCTURAL MIX)]",–,–,–,0.11,ED30 [7]: 0.1 mg/kg; Shutdown time ([3]; 0.3 mg/kg): 12.9 min [middle of 4 runs]
Cc1ccc(-c2c3n(c(=O)c4ncccc24)C[C@@H](C)CN(Cc2cc(C(F)(F)F)cc(C(F)(F)F)c2)C3=O)cc1,–,0.16,17.9,0.033,–
"Cc1ccc(-c2c3n(c(=O)c4ncccc24)CCCCN(Cc2cc(C(F)(F)F)cc(C(F)(F)F)c2)C3=O)cc1 [7-(3,5-BIS-TRIFLUOROMETHYL-BENZYL)-5-P-TOLYL-8,9,10,11-TETRAHYDRO-7H-1,7,11A-TRIAZA-CYCLOOCTA[B]NAPHTHALENE-6,12-DIONE (ATROPISOMERIC MIX)]",–,0.066,–,0.019,Shutdown time ([3]; 0.3 mg/kg): 7.4 min and 19.2 min and 15.7 min
"Cc1ccc(-c2c3n(c(=O)c4ncccc24)CC[C@H](C)CN(Cc2cc(C(F)(F)F)cc(C(F)(F)F)c2)C3=O)cc1 (stereo in doubt; (aS,9S)-8b) [7-(3,5-BIS-TRIFLUOROMETHYL-BENZYL)-9-METHYL-5-P-TOLYL-8,9,10,11-TETRAHYDRO-7H-1,7,11A-TRIAZA-CYCLOOCTA[B]NAPHTHALENE-6,12-DIONE (ATROPISOMERIC MIX)]",–,–,6.7,–,"ED50 ([6]; Cavia porcellus, Plasma, iv, read-out: ID50 (the source's name)): > 0.3 mg/kg"
Cc1ccc(-c2c3n(c(=O)c4ncccc24)C[C@H](C)CN(Cc2cc(C(F)(F)F)cc(C(F)(F)F)c2)C3=O)cc1,8.02,–,5.9,–,–
